According to ChEMBL document CHEMBL4842318, “A γ-lactam siderophore antibiotic effective against multidrug-resistant Pseudomonas aeruginosa, Klebsiella pneumoniae, and Acinetobacter spp” (Eur J Med Chem, 2021):

What was measured:
Acinetobacter baumannii [1] = experiment: Antibacterial activity against 98 member subset of carbapenem resistant Acinetobacter baumannii assessed as assessed as inhibition of bacterial growth by microdilution method; assay type: functional
Outline: (§1)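 Broth microdilution in Chelex-treated, iron-depleted cation-adjusted Mueller-Hinton broth, following the protocol used for siderophore-containing antibiotics; inoculum lowered to 6 × 10^4 cfu/mL; MIC read as growth inhibition, in μg/mL.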

Acinetobacter baumannii [2] = experiment: Antibacterial activity against carbapenem resistant Acinetobacter baumannii isolate PR-314 assessed as bacterial growth inhibition by microdilution method; assay type: functional; outline: as §1
Acinetobacter baumannii [3] = experiment: Antibacterial activity against carbapenem resistant Acinetobacter baumannii isolate PR-325 assessed as bacterial growth inhibition by microdilution method; assay type: functional; outline: as §1
Acinetobacter baumannii [4] = experiment: Antibacterial activity against carbapenem resistant Acinetobacter baumannii isolate PR-326 assessed as bacterial growth inhibition by microdilution method; assay type: functional; outline: as §1
Acinetobacter baumannii [5] = experiment: Antibacterial activity against carbapenem resistant Acinetobacter baumannii isolate PR-342 assessed as bacterial growth inhibition by microdilution method; assay type: functional; outline: as §1
Acinetobacter baumannii [6] = experiment: Antibacterial activity against carbapenem resistant Acinetobacter baumannii isolate PR-387 assessed as bacterial growth inhibition by microdilution method; assay type: functional; outline: as §1
Acinetobacter baumannii [7] = experiment: Antibacterial activity against carbapenem resistant Acinetobacter baumannii isolate PR-319 assessed as inhibition of bacterial growth at 1:1 compound to sulbactam concentration by microdilution method; assay type: functional
Outline: (§2)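 Iron-depleted (Chelex-treated) cation-adjusted Mueller-Hinton broth microdilution; inoculum 6 × 10^4 cfu/mL. Test agent and sulbactam mixed 1:1 by mass and serially 2-fold diluted together. MIC in μg/mL.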

Acinetobacter baumannii [8] = experiment: Antibacterial activity against carbapenem resistant Acinetobacter baumannii isolate PR-384 assessed as inhibition of bacterial growth at 1:1 compound to sulbactam concentration by microdilution method; assay type: functional; outline: as §2
Acinetobacter baumannii [9] = experiment: Antibacterial activity against carbapenem resistant Acinetobacter baumannii isolate PR-423 assessed as inhibition of bacterial growth at 1:1 compound to sulbactam concentration by microdilution method; assay type: functional; outline: as §2
Acinetobacter baumannii [10] = experiment: Antibacterial activity against carbapenem susceptible Acinetobacter baumannii isolate PR-452 assessed as inhibition of bacterial growth at 1:1 compound to sulbactam concentration by microdilution method; assay type: functional
Outline: (§3)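 Broth microdilution MIC in iron-depleted (Chelex resin-treated) cation-adjusted Mueller-Hinton broth, following the protocol used for siderophore-containing antibiotics. Inoculum was lowered to 6 × 10^4 cfu/mL.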

Acinetobacter baumannii [11] = experiment: Antibacterial activity against carbapenem resistant Acinetobacter baumannii isolate PR-325 assessed as inhibition of bacterial growth in presence of 20 ug/ml sulbactam by microdilution method; assay type: functional; settings: dose 20 µg/ml
Acinetobacter baumannii [12] = experiment: Antibacterial activity against carbapenem resistant Acinetobacter baumannii isolate PR-326 assessed as inhibition of bacterial growth in presence of 20 ug/ml sulbactam by microdilution method; assay type: functional; settings: dose 20 µg/ml
Acinetobacter baumannii [13] = experiment: Antibacterial activity against carbapenem resistant Acinetobacter baumannii isolate PR-384 assessed as inhibition of bacterial growth in presence of 20 ug/ml sulbactam by microdilution method; assay type: functional; settings: dose 20 µg/ml
Acinetobacter baumannii [14] = experiment: Antibacterial activity against carbapenem resistant Acinetobacter baumannii isolate PR-399 assessed as inhibition of bacterial growth in presence of 20 ug/ml sulbactam by microdilution method; assay type: functional; settings: dose 20 µg/ml
Acinetobacter baumannii [15] = experiment: Antibacterial activity against carbapenem resistant Acinetobacter baumannii isolate PR-401 assessed as inhibition of bacterial growth in presence of 20 ug/ml sulbactam by microdilution method; assay type: functional; settings: dose 20 µg/ml
Acinetobacter baumannii [16] = experiment: Antibacterial activity against carbapenem resistant Acinetobacter baumannii isolate PR-482 assessed as inhibition of bacterial growth in presence of 20 ug/ml sulbactam by microdilution method; assay type: functional; settings: dose 20 µg/ml; outline: as §3
[17] = Antibacterial activity against carbapenem susceptible Acinetobacter nosocomialis isolate PR-362 assessed as inhibition of bacterial growth in presence of 20 ug/ml sulbactam by microdilution method; assay type: functional; settings: dose 20 µg/ml
Outline: (§4)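 MIC by broth microdilution using iron-depleted (Chelex-treated) cation-adjusted Mueller-Hinton broth and 6 × 10^4 cfu/mL inoculum. Compound serially diluted with sulbactam held constant at 20 μg/mL.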

[18] = Antibacterial activity against carbapenem susceptible Acinetobacter nosocomialis isolate PR-365 assessed as inhibition of bacterial growth in presence of 20 ug/ml sulbactam by microdilution method; assay type: functional; settings: dose 20 µg/ml; outline: as §4
Acinetobacter baumannii [19] = experiment: Antibacterial activity against carbapenem susceptible Acinetobacter baumannii isolate PR-478 assessed as inhibition of bacterial growth in presence of 20 ug/ml sulbactam by microdilution method; assay type: functional; settings: dose 20 µg/ml; outline: as §4
Hepatocyte = experiment: Cytotoxicity against human hepatocytes at 100 uM; assay type: cell-based
PDE3A = PDE3A (Homo sapiens, UniProt Q14432); experiment: Inhibition of PDE3A (unknown origin) at 30 uM
Pseudomonas aeruginosa [20] = experiment: Antibacterial activity against wild type Pseudomonas aeruginosa isolate PR-604 assessed as inhibition of bacterial growth by microdilution method; assay type: functional; outline: as §3
Pseudomonas aeruginosa [21] = experiment: Antibacterial activity against wild type Pseudomonas aeruginosa isolate PR-606 assessed as inhibition of bacterial growth by microdilution method; assay type: functional; outline: as §3
Pseudomonas aeruginosa [22] = experiment: Antibacterial activity against wild type Pseudomonas aeruginosa isolate PR-651 leucine at 533 residue assessed as inhibition of bacterial growth by microdilution method; assay type: functional; outline: as §3
Pseudomonas aeruginosa [23] = experiment: Antibacterial activity against wild type Pseudomonas aeruginosa isolate PR-668 leucine at 533 residue assessed as inhibition of bacterial growth by microdilution method; assay type: functional; outline: as §3
Pseudomonas aeruginosa [24] = experiment: Antibacterial activity against Pseudomonas aeruginosa AR-BANK#0229 infected in sc dosed thigh infection mouse model assessed as reduction in CFU treated four times at 6 hrs interval measured at 26 hrs after infection; assay type: functional, organism-based
Outline: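 Neutropenic mice (cyclophosphamide) inoculated intramuscularly with 1.02 × 10^6 CFU/mouse. Drug given SC at 50 and 100 mg/kg q6h at 2, 8, 14 and 20 h post-infection. Thighs harvested at 26 h and weighed. Thigh CFU/g compared with the 2 h baseline (Δ reported) and with vehicle, using one-way ANOVA with Dunnett's test.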

[25] = Substrate activity at VIM-2 (unknown origin) assessed as Kcat by measuring hydrolysis by spectrophotometry; assay type: ADME
Outline: (§5)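 Substrate hydrolysis (600 μM start) followed at 336 nm (Δε336 = −4362 M−1 cm−1, 0.2 cm cuvette) to completion; velocities over 10 s intervals along progress curve; Km, Vmax from double reciprocal plot, kcat = Vmax/[E].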

[26] = Substrate activity at VIM-2 (unknown origin) assessed as ratio of Kcat to Km by measuring hydrolysis by spectrophotometry; assay type: ADME; outline: as §5
[27] = Substrate activity at IMP-1 (unknown origin) assessed as ratio of Kcat to Km by measuring hydrolysis by spectrophotometry; assay type: ADME; outline: as §5
[28] = Plasma concentration in SC dosed CD-1 mouse treated four times at 6 hrs interval measured after 0.167 hrs; assay type: ADME, organism-based
Outline: (§6)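 CD-1 mice dosed SC at 50 mg/kg. Plasma sampled at 0.167 to 24 h, three individual mice per time point, reported as mean and SD in ng/mL.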

[29] = Plasma concentration in SC dosed CD-1 mouse treated four times at 6 hrs interval measured after 0.5 hrs; assay type: ADME, organism-based; outline: as §6
[30] = Plasma concentration in SC dosed CD-1 mouse treated four times at 6 hrs interval measured after 2 hrs; assay type: ADME, organism-based; outline: as §6
[31] = Plasma concentration in SC dosed CD-1 mouse treated four times at 6 hrs interval measured after 6 hrs; assay type: ADME, organism-based; outline: as §6
[32] = Plasma concentration in SC dosed CD-1 mouse treated four times at 6 hrs interval measured after 8 hrs; assay type: ADME, organism-based; outline: as §6
Acinetobacter baumannii [33] = experiment: Antibacterial activity against carbapenem susceptible Acinetobacter baumannii isolate PR-340 assessed as inhibition of bacterial growth in presence of 20 ug/ml sulbactam by microdilution method

Sequence of PDE3A (Q14432 whole entry): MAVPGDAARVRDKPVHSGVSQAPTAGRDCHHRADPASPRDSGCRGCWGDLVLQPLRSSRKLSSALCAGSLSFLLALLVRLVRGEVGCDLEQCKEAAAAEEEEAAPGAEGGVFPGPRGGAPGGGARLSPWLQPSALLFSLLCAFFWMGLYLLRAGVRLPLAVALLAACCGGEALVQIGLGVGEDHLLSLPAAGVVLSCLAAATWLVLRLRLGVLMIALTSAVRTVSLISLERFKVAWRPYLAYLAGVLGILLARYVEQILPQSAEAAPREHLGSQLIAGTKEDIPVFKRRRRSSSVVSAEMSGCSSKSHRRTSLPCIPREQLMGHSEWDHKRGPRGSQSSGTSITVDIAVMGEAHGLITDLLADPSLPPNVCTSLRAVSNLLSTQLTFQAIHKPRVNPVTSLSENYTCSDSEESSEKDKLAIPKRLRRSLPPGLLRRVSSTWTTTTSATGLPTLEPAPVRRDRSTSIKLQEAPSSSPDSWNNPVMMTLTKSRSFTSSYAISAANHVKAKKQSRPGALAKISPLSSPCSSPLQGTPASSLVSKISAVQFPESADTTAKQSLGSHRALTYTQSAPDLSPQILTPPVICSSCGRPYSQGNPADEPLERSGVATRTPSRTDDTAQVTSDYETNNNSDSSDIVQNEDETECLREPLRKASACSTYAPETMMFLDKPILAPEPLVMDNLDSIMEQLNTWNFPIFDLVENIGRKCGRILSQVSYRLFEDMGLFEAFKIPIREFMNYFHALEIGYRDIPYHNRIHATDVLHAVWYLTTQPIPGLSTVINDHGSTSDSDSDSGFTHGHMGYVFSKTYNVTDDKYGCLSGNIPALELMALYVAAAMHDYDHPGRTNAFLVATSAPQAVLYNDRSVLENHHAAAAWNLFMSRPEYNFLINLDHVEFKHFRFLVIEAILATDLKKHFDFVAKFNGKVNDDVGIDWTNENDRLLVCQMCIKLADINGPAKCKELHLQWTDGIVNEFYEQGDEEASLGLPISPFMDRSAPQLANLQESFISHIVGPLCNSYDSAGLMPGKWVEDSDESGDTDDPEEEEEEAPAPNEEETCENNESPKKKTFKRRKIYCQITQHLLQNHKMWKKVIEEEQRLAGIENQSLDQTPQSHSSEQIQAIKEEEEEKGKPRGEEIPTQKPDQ

For `CC(C)(O/N=C(\C(=O)N[C@H]1CN2CC(C(=O)NCCN3C(=O)c4cc(O)c(O)cc4C3=O)=C(C(=O)O)N2C1=O)c1nc(N)sc1Cl)C(=O)O`, the MIC90 (Acinetobacter baumannii [1]) was over 16 µg/mL, the MIC (Acinetobacter baumannii [2]) was over 16 µg/mL and the MIC (Acinetobacter baumannii [3]) was over 16 µg/mL. It also gave an MIC (Acinetobacter baumannii [4]) of over 16 µg/mL, an MIC (Acinetobacter baumannii [5]) of 16 µg/mL and an MIC (Acinetobacter baumannii [6]) of over 16 µg/mL. It also gave an MIC (Acinetobacter baumannii [7]) of 4 µg/mL, an MIC (Acinetobacter baumannii [8]) of 16 µg/mL and an MIC (Acinetobacter baumannii [9]) of 8 µg/mL. It also gave an MIC (Acinetobacter baumannii [10]) of at most 0.25 µg/mL, an MIC (Acinetobacter baumannii [11]) of over 16 µg/mL and an MIC (Acinetobacter baumannii [12]) of at most 0.25 µg/mL. The MIC (Acinetobacter baumannii [13]) was over 16 µg/mL, the MIC (Acinetobacter baumannii [14]) was at most 0.25 µg/mL and the MIC (Acinetobacter baumannii [15]) was at most 0.25 µg/mL. It also gave an MIC (Acinetobacter baumannii [16]) of at most 0.25 µg/mL, an MIC [17] of at most 0.25 µg/mL and an MIC [18] of at most 0.25 µg/mL. The MIC (Acinetobacter baumannii [19]) was at most 0.25 µg/mL, the Activity (Hepatocyte) was “Non-Toxic” and the inhibition at 30 µM (PDE3A) was over 50%. For the same compound, the MIC (Pseudomonas aeruginosa [20]) was at most 0.25 µg/mL, the MIC (Pseudomonas aeruginosa [21]) was over 16 µg/mL and the MIC (Pseudomonas aeruginosa [22]) was over 16 µg/mL. The MIC (Pseudomonas aeruginosa [23]) was over 16 µg/mL, the Activity (Pseudomonas aeruginosa [24]) was “Dose-Dependent Effect” and the Kcat [25] was 54 s⁻¹. It also gave a Kcat/Km [26] of 0.012 µM⁻¹ s⁻¹, a Kcat/Km [27] of 0.003 µM⁻¹ s⁻¹ and a concentration at 0.167 h [28] of 47400 ng/mL. For the same compound, the concentration at 0.5 h [29] was 16200 ng/mL, the concentration at 2 h [30] was 3070 ng/mL and the concentration at 6 h [31] was 1320 ng/mL. For the same compound, the concentration at 8 h [32] was 1200 ng/mL and the MIC (Acinetobacter baumannii [33]) was at most 0.25 µg/mL.
